The text below walks through data of ChEMBL document CHEMBL1145217, “Discovery of novel tetrahydroisoquinoline derivatives as potent and selective factor Xa inhibitors” (Bioorg Med Chem Lett, 2005).

The nature of series [1]: Mean inhibitory concentration against coagulation factor X; n=3. The method, boiled down: (§1)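 Ki against each protease (factor Xa, thrombin, plasmin, trypsin), obtained from Dixon plots built at two substrate concentrations; mean of n = 3.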
Series [2] can be described thus: Mean inhibitory concentration against trypsin; n=3. In a few lines: as §1
In the next series the target is Plasminogen (Homo sapiens, UniProt P00747). Briefly: Mean inhibitory concentration against plasmin; n=3. In a few lines: as §1
A short description of series [3]: Maximum concentration in monkey plasma after 10 mg/kg oral administration at 120 min. The class given is ADME, organism-based. Also on record: dose 10 mg/kg, route oral. Particulars: cercopithecidae.
A short description of series [4]: Mean inhibitory concentration against thrombin; n=3. The method, boiled down: as §1
A short description of series [5]: Number of mouse death after 10 mg/kg compound intra venous administration; n=3. The class given is ADME, organism-based. Also on record: dose 10 mg/kg. The settings on record: in vivo, iv. The method, boiled down:
(§2)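 Result recorded as the number of deaths over the number of animals tested.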

Series [6] in a line: Inhibitory concentration against thrombin (FIIa); n=2.
A short description of series [7]: Inhibitory concentration against coagulation factor X; n=2.
Series [8] is described as follows: Number of mouse death after 10 mg/kg compound intravenous administration; NT= not tested. The class given is ADME, organism-based. Also on record: dose 10 mg/kg, route intravenous. The settings on record: in vivo. The method, boiled down: as §2
Series [9] is described as follows: Number of mouse death after 10 mg/kg compound intravenous administration; n=3. The class given is ADME, organism-based. Also on record: dose 10 mg/kg, route intravenous. The settings on record: in vivo. In a few lines:
as §2

Series [10] concerns the target Coagulation factor X (Homo sapiens) (UniProt P00742). Particulars: Plasma, at 10 mg/kg.

SMILES strings stand for the structures. pIC50, pKi: −log10 of the molar value. Where only a bound is given, the exact number is not on record here.

Broadly, the pKi is the Ki on a negative log10 scale, so that one unit is a factor of ten. The Cmax is the maximum level reached in the sampled fluid or tissue. One may read the pIC50 as the IC50 on a negative log10 scale, so that one unit is a factor of ten. In general, inhibition refers to the relative decrease from the control value, in per cent.

Chain of Plasminogen (P00747 97-580 limits assumed): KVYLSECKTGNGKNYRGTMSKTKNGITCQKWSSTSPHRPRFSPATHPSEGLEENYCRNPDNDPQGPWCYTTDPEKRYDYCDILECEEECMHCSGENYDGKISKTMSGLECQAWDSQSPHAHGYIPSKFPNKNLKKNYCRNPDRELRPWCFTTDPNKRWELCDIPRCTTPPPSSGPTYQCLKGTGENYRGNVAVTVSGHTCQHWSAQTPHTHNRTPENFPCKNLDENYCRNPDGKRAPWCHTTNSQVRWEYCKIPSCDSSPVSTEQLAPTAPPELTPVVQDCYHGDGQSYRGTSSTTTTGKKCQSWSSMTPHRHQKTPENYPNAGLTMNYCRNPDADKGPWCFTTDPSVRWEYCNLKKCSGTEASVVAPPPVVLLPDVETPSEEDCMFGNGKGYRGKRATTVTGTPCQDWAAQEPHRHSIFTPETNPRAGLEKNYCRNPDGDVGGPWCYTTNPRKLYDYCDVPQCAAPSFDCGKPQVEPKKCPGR
Chain of Plasminogen (P00747 581-810 limits assumed): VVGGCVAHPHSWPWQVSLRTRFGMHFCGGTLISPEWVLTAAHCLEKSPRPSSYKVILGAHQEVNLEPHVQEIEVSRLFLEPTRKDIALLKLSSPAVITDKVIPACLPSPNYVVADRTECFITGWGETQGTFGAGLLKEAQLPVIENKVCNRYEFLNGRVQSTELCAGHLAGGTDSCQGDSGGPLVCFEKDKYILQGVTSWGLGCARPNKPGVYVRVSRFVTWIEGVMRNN
Chain of Coagulation factor X (Homo sapiens) (P00742 41-179 limits assumed): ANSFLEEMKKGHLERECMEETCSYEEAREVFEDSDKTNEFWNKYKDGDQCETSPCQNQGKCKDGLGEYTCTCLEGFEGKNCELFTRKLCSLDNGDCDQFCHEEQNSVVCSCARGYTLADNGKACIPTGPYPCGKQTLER
Chain of Coagulation factor X (Homo sapiens) (P00742 235-488 limits assumed): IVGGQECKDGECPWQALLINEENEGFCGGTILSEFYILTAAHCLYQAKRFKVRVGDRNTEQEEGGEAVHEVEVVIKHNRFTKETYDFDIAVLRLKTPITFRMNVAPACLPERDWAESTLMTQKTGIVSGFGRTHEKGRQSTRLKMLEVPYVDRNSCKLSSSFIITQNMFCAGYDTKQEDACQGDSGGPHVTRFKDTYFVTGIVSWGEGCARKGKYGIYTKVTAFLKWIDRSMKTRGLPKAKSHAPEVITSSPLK

Regarding `N=C(N)N1CCc2ccc(OCC3(C(=O)O)CCN(c4ccncc4)CC3)cc2C1.O=S(O)O`, the pKi in series [1] is 7.72; in series [2] it was 4.87; at Plasminogen it was 4.11; in series [4], below 4.00. The compound further displayed a Cmax in series [3] of 391 ng/mL.
Compound `Cl.Cl.N=C(N)N1CCc2ccc(OCC3(C(=O)O)CCN(c4ccncc4)CC3)cc2C1` registered a Mortality in series [5] of 0. This compound gave a pIC50 in series [6] below 5.00.
Regarding `Cc1cc(N2CCC(COc3ccc4c(c3)CN(C(=N)N)CC4)(C(=O)O)CC2)ccn1.Cl.Cl`, the pIC50 is 6.70 in [7] and below 5.00 in [6]. The compound further yielded a Mortality in series [5] of 0.
Regarding `Cl.Cl.Cl.N=C(N)N1CCc2ccc(OCC3CCN(Cc4ccncc4)CC3)cc2C1`, the pIC50 is 6.10 in series [7] and below 5.00 in series [6]. In addition, the Mortality in series [8] is recorded as 3.
For the compound `N=C(N)N1CCc2ccc(OCC3CCN(Cc4ccccn4)CC3)cc2C1`, the pIC50 in series [7] was 6.00; in series [6], below 5.00.
In the case of `N=C(N)N1CCc2ccc(OCC3CCNCC3)cc2C1`, the results for the pIC50 in [7] and in series [6] were 5.52 and below 5.00, respectively.
For `Cl.Cl.N=C(N)N1CCc2ccc(OCC3CCN(c4ccncc4)CC3)cc2C1`, the figures for the pIC50 in series [7] and in series [6] were 7.22 and below 5.00, respectively. The same compound displayed a Mortality in [9] of 3.
On the same counts, the results for `Cl.Cl.N=C(N)N1CCc2ccc(OCC3CCN(c4ccnc5ccccc45)CC3)cc2C1` are 6.40, below 5.00 and 3.
Taken in the same sequence, the figures for `COC(=O)c1cnccc1N1CCC(COc2ccc3c(c2)CN(C(=N)N)CC3)CC1.Cl.Cl` were 6.70, below 5.00 and 3.
Take `N=C(N)N1CCc2ccc(OCC3(C(=O)O)CCN(c4ccncc4)CC3)cc2C1`: the inhibition in [10] is 41%.
For the compound `Cl.Cl.N=C(N)N1CCc2ccc(OCC3(C(=O)O)CCN(c4ccncn4)CC3)cc2C1`, the values for the pIC50 in series [7] and in series [6] were 7.00 and below 5.00, respectively. In addition, the Mortality in series [5] is listed as 0.
As to `CC(=N)N1CCC(COc2ccc3c(c2)CN(C(=N)N)CC3)CC1.Cl.Cl`, the values for the pIC50 in series [7] and in series [6] were 6.30 and below 5.00, respectively. For the same compound, the Mortality in series [9] worked out at 3.
Taken in the same sequence, the figures for `Cl.Cl.N=C(N)N1CCc2ccc(OCC3CCN(c4ccncc4C(=O)O)CC3)cc2C1` were 5.70, below 5.00 and 0.
With `Cl.Cl.N=C(N)N1CCc2ccc(OCC3CCN(c4ccncc4CCC(=O)O)CC3)cc2C1`, the pIC50 in [7] was 6.70; in series [6], below 5.00. In [5], the Mortality was found to be 0.
Taken in the same sequence, the figures for `CCOC(=O)C1(COc2ccc3c(c2)CN(C(=N)N)CC3)CCN(c2ccncc2)CC1.Cl.Cl` were 7.10, below 5.00 and 3.
Take `CC(=N)N1CCC(Oc2ccc(C(Cc3ccc4cc[n+](C(=N)N)cc4c3)C(=O)O)cc2)C1` (stereo not drawn): the pKi in series [2] was 6.21; on Plasminogen it was 4.64; in [4], below 4.00.
Turning to `CCOC(=O)CCc1cnccc1N1CCC(COc2ccc3c(c2)CN(C(=N)N)CC3)CC1.Cl.Cl`, the pIC50 in series [7] is 6.70; in [6], below 5.00. Further, in [9], the Mortality was 3.
